Bioassay records: PubChem BioAssay, several laboratories
This is a sample that favours compounds with a hit; in the whole collection about 1.2% have one here.
KLK5 inh: human KLK5 protease inhibitors, primary screen, biochemical, 1536-well; inhibition, % at 5 µM; AID 873, 2007; 210,000 tested, 0.59% active; recombinant hK5, fluorogenic AMC substrate cleavage;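 active = inhibition of 40% or more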;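 also: 0% = enzyme controls without compound and 100% = no-enzyme blanks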
Target sequence (Q9Y337 67-293 limits assumed): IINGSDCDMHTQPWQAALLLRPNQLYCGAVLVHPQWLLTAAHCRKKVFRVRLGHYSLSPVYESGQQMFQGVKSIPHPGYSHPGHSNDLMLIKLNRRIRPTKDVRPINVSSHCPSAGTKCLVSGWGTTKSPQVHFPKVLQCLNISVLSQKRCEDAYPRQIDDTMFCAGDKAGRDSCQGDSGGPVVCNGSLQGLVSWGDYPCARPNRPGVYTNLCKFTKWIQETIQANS
S1P3 antag-1: S1P3 receptor antagonists, primary screen, cell-based; CHO S1P3 NFAT-BLA reporter, FRET fluorescence, antagonist mode; inhibition, % at 4.98 µM; 170,000 tested, 0.27% active;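 active = inhibition above the plate cutoff, the mean inhibition of test wells on that plate plus 3 SD, cut at about 28% in these data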;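 also: cells challenged with S1P at its EC80 of 0.8 µM; blue over green emission ratio from cleaved BLA substrate after 4 h stimulation; 0% = S1P-stimulated wells and 100% = unstimulated DMSO-only wells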
Target sequence (Q99500 whole entry, looked up): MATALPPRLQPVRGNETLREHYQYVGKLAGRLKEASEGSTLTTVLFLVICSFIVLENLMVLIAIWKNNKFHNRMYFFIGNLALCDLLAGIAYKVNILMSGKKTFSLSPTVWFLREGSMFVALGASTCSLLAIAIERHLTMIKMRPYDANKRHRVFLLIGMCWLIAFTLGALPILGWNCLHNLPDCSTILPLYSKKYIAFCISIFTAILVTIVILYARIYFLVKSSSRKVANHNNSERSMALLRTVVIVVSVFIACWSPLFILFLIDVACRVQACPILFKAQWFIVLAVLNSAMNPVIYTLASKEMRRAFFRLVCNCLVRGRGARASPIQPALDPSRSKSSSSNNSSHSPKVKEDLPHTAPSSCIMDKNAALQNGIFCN
thrombin 1536: human alpha-thrombin inhibitors, primary screen, counter-screen for coagulation protease inhibitor project, biochemical, 1536-well, fluorogenic AMC substrate | Prothrombin (Homo sapiens), P00734 | inhibition, % at 5 µM | 220,000 tested, 0.26% active | Boc-VPR-AMC fluorogenic substrate cleavage;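 active = inhibition at or above 40%; inactive = inhibition below 40%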;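 also: 0% = enzyme with no compound and 100% = wells without enzyme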
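Material: human alpha-thrombin protein. Incubation: reaction at ambient temperature. Technique: fluorescence of released AMC, ex 355 nm, em 460 nm. Control set: no-compound enzyme wells and no-enzyme blanks. Also added: Boc-VPR-AMC substrate, 15 µM final. Buffer or medium: pH 7.5 Tris (50 mM) with NaCl 150 mM, Tween 20 0.05%.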
FXIIa inh 1536: human FXIIa protease inhibitors, primary screen, biochemical, 1536-well; Coagulation factor XII (Homo sapiens), P00748; purified FXIIa, Boc-QGR-AMC fluorogenic substrate, 2 h; inhibition, % at 5 µM; 220,000 tested, 0.3% active; in the data active = inhibition above about 40%;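 also: 0% = enzyme with no compound and 100% = blank without enzyme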
Redox H2O2 prof: compounds producing H2O2 with reducing agent – biochemical, NIH compound library profiling, artefact control for MLSCN library redox annotation, primary screen; DTT-dependent redox cycling H2O2, phenol red/HRP absorbance; 100% = 100 µM peroxide control, 0% = buffer; activation, % at 10 µM; 200,000 tested, 0.03% active;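 active = activation of at least 50% relative to the plate's high and low controls in the primary single-dose screen; inactive = activation below 50%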;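 also: compound incubated with DTT at 0.8 mM final as the reducing agent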
FXIa inh: human FXIa protease inhibitors, primary screen, biochemical, 1536-well. AID 798, 2007. inhibition, % at 5 µM. Coagulation factor XI (Homo sapiens), P03951. 220,000 tested, 0.14% active. purified FXIa, Boc-Glu-Ala-Arg-AMC fluorogenic substrate;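 active = inhibition of at least 40%; inactive = inhibition below 40%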;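 also: fluorescence of freed AMC excited at 355 nm; 0% = enzyme without compound and 100% = no enzyme blank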
S1P3 antag-2: S1P3 receptor antagonists, retest, confirmation, cell-based; shares compounds with S1P3 antag-1; CHO S1P3 NFAT-BLA reporter, FRET, antagonist mode; inhibition, % at 4.98 µM; 240 tested, 30% active;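 active = inhibition above the hit threshold that was computed for the earlier primary screen, cut at about 30% in these data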;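 also: 0% = S1P-stimulated wells and 100% = unstimulated DMSO-only wells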
* marks the source's active call; other numbers are inactive results; . = not tested or not shown.

SMILES	KLK5 inh	S1P3 antag-1	thrombin 1536	FXIIa inh 1536	Redox H2O2 prof	FXIa inh	S1P3 antag-2
Cc1cc(Nc2cccc(Cl)c2)nc(NCc2ccccc2)n1	-13.4	32.1*	-3.5	-0.4	-0.6	0.3	10.2
Cc1c(CCOC(=O)c2cc([N+](=O)[O-])cc([N+](=O)[O-])c2)sc[n+]1CC(=O)c1ccc(Br)cc1	20.0	37.6*	16.2	15.3	4.1	8.2	-10.8
COC(=O)c1ccc(N2CCN(C(=O)c3ccccc3)CC2)c(NC(C)=O)c1	1.1	40.2*	-1.3	.	0.2	-0.7	-10.7
CCOC(=O)c1ccc(Oc2cn[nH]c2-c2ccc(O)cc2O)cc1	1.7	29.0*	-4.9	4.5	.	2.9	-16.4
C(=N\NC1=Nc2cccc3cccc1c23)/c1ccccn1	-0.6	29.5*	-3.0	11.0	0.4	8.1	18.8
S=C(Nc1ccccc1)N1N=C(c2cccs2)CC1c1cccs1 (stereo not drawn)	.	30.0*	4.4	6.5	1.2	3.1	7.8
Cc1ccc(C)c(S(=O)(=O)N/N=C/c2ccc(N3CCOCC3)cc2)c1	8.3	30.0*	4.4	13.5	.	2.8	-9.0
CCCOc1ccc(/C=N\NC(=O)CCc2n[nH]c(=O)[nH]c2=O)cc1OC	19.8	29.4*	1.0	26.1	-0.5	30.4	-12.0
Cc1nc(C(C)NC(=O)CCc2nnc(-c3ccsc3)o2)cs1 (stereo not drawn)	.	37.8*	-1.9	9.2	-0.8	1.7	-8.4
CCN1/C(=C/C=C/c2oc3ccc(-c4ccccc4)cc3[n+]2CC)Oc2ccc(-c3ccccc3)cc21	0.0	31.2*	2.1	5.1	1.7	-3.4	54.4*
CCNc1nc(OC)nc(SCC(=O)Nc2ccccc2)n1	0.1	5.7	-5.5	4.8	0.3	-2.9	.
COC(=O)[C@@H](NC(=O)CCc1nnc(-c2ccsc2)o1)C(C)C	1.6	-8.1	-3.9	8.8	-1.1	-3.3	.
O=[N+]([O-])c1cc2c(cc1/C=N/NS(=O)(=O)c1ccc(Br)cc1)OCO2	2.4	-3.4	2.2	11.4	-1.8	0.2	.
CN1CCN(C(=O)C2=C[C@@H](c3ccccc3)C[C@@H](OCCCCO)O2)CC1	-1.4	-14.1	-8.9	2.6	-1.4	-3.0	.
C=CC[C@@H]1C=C[C@H](O/N=C/c2ccc(C(=O)N3[C@H](c4ccc(C)cc4)[C@@H](C)CC[C@H]3C(=O)OC)cc2)[C@@H](CO)O1	-11.4	10.2	-2.6	9.9	1.3	1.7	.
O=C(N/N=C/c1ccc(O)cc1)c1cc(C23CC4CC(CC(C4)C2)C3)[nH]n1	-1.2	31.1*	-9.7	2.0	.	0.0	35.2*
CC(C)C(=O)NC(=S)Nc1ccc(S(=O)(=O)Nc2nccs2)cc1	13.6	28.2*	6.2	10.3	-1.8	5.8	-19.9
O=C(O)CCn1cc(C2CC(c3ccccc3)=NN2c2ccccc2)c(-c2ccccc2)n1 (stereo not drawn)	-32.8	-14.6	-13.5	-35.3	-1.2	-11.7	.
C=CCN1C(=O)C(CC(=O)Nc2ccc(OCCC)cc2)N(CCCN2CCN(Cc3ccccc3)CC2)C1=S (stereo not drawn)	2.9	38.4*	7.8	13.6	-1.1	11.4	-0.5
CCCCNC(=O)CCC(=O)Nc1ccc2nc(N3CCC(C)CC3)cc(C)c2c1	1.2	-14.7	-7.0	8.0	-1.3	-1.5	.
CC(C)(C)OC(=O)N1CCC(c2cc(-c3cccs3)n[nH]2)CC1	.	2.3	-1.7	11.2	-0.9	0.1	.
Cc1cc2c([nH]c3ccccc32)c2c1OC(C)(C)C=C2	2.1	.	2.7	8.2	.	1.8	.
O=C(CN1C(=O)NC2(CCc3ccccc3C2)C1=O)Nc1ccc(F)cc1 (stereo not drawn)	-6.1	4.6	-15.5	0.3	0.4	-0.1	.
CC(C)(O)C#Cc1ccc(CN2CCCC(CO)(Cc3cccc(Cl)c3)C2)cc1 (stereo not drawn)	-2.2	-12.3	-8.1	6.0	0.4	-2.9	.
Cn1nc(C(F)(F)F)c(-c2ccccc2)c1NC(=O)CSCC(=O)O	-3.2	9.7	-3.1	6.5	.	2.3	.
SMILES	KLK5 inh	S1P3 antag-1	thrombin 1536	FXIIa inh 1536	Redox H2O2 prof	FXIa inh	S1P3 antag-2
Fc1ccc(N2CCN(c3nnnn3-c3ccccc3)CC2)cc1	1.3	-2.9	-2.0	10.9	-0.6	4.2	.
COc1cccc(CNC(=O)CCCCCn2c(=S)[nH]c3ccc(N4CCOCC4)cc3c2=O)c1	-22.4	63.9*	-3.9	6.0	0.0	6.1	-13.1
CCN(CC)C(=S)Nc1ccc(OC)cc1	-30.2	-23.6	-5.5	7.1	0.0	0.2	.
CCOc1nc(-c2ccc(Cl)cc2)nc2ccccc12	-12.7	39.3*	-14.4	-0.4	0.3	-4.9	-3.6
Cc1ccc(N2CC(C(=O)Nc3ccc4c(c3)OCO4)CC2=O)cc1 (stereo not drawn)	-1.2	-5.5	-0.4	16.1	-0.6	1.0	.
CN1CCc2c(n(CC(O)CN3CCN(CCO)CC3)c3ccccc23)C1=O (stereo not drawn)	-9.7	40.9*	-12.1	10.6	-0.1	-1.1	-9.2
Cc1cccc(Cn2nc(C(C)(C)C)cc2C(=O)Nc2ccc(F)cc2)c1	3.3	36.5*	2.5	10.2	.	4.4	52.9*
C=CCNC(=S)Nc1ccc(Cl)c(S(=O)(=O)N2CCOCC2)c1	-1.9	69.6*	-2.5	7.4	7.3	5.0	-10.8
Cc1c(CCOC(=O)C23CC4(C)CC(C)(CC(C)(C4)C2)C3)sc[n+]1CC(=O)c1ccccc1	-8.4	-14.1	2.0	2.0	-0.3	-4.5	.
Cc1cc(Cl)ccc1NNC(=O)c1cccs1	-3.2	2.8	2.8	4.5	.	3.6	.
CCOC(=O)C(C)Oc1cccc2c(=O)n(CC(=O)NCc3ccccc3)ccc12 (stereo not drawn)	-0.5	37.4*	-3.8	10.2	.	-0.8	9.3
CN(Cc1ccccc1)c1nc(-c2cccc([N+](=O)[O-])c2)nc2ccccc12	-23.1	-5.1	-7.6	4.7	1.1	-6.3	.
CN(c1nc2ccccc2n2c(C3CC3)nnc12)S(=O)(=O)c1ccccc1	1.1	6.3	-9.2	5.1	.	1.8	.
COC(=O)CN(c1cc(Cl)ccc1OC)S(=O)(=O)c1ccc(C)cc1	0.4	7.3	-1.6	8.7	.	0.2	.
